As usually defined, the Ki is a measure of affinity in units of concentration, obtained from inhibition or displacement. As a reminder, the IC50 is the concentration at which inhibition is half-maximal.

Experiment [1] addresses T1, Adenosine receptor A1 (Homo sapiens, UniProt P30542).
T1 sequence (P30542 whole entry): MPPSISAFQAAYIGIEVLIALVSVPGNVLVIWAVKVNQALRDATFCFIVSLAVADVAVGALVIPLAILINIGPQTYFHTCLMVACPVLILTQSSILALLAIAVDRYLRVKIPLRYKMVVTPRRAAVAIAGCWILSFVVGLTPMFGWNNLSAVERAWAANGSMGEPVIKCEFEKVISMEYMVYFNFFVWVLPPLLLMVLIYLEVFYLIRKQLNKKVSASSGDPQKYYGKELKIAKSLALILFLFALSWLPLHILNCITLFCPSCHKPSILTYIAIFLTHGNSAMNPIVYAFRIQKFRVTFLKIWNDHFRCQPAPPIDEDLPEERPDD
The experiment in a line: Displacement of [3H]DPCPX from human Adenosine A1 receptor expressed in CHO cells; range 237-384. In kind it is cell-based. A digest of the protocol: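 Competition binding on membranes of CHO cells stably expressing human A1 receptor, resuspended in 50 mM Tris HCl pH 7.4. Incubation 120 min at 25 °C with 1 nM [3H]DPCPX, 50 µg protein per assay and at least six to eight test concentrations. CHA defined nonspecific binding. Bound ligand separated on glass-fibre filters and counted; n = 3-6.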

Experiment [2] addresses T2, Adenosine receptor A3 (Homo sapiens, UniProt P0DMS8).
T2 sequence (P0DMS8 whole entry): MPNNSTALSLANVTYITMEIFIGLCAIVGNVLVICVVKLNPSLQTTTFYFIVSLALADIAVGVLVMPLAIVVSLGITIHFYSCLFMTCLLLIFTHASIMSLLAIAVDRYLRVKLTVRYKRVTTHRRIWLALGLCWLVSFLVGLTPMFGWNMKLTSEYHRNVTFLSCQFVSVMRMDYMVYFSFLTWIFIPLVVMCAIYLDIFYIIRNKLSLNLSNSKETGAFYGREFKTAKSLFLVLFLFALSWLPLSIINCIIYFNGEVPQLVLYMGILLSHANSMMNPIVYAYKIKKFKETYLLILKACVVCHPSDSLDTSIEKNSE
The experiment in a line: Displacement of [3H]MRE3008-F20 from human Adenosine A3 receptor expressed in HEK cells; range 0.31-0.56. In kind it is cell-based, HEK293. Background: Loss of bound radioactivity is the signal in a displacement assay; it reports binding, not function.

Experiment [3] addresses T3, Adenosine receptor A2a (Homo sapiens, UniProt P29274). The experiment in a line: Displacement of [3H]SCH-58261 from human Adenosine A2A receptor expressed in HEK293 cells; range 8-18. Type of experiment: cell-based.
The target in experiment [4] is T4, Adenosine receptor A2b (Homo sapiens, UniProt P29275).
T4 sequence (P29275 whole entry): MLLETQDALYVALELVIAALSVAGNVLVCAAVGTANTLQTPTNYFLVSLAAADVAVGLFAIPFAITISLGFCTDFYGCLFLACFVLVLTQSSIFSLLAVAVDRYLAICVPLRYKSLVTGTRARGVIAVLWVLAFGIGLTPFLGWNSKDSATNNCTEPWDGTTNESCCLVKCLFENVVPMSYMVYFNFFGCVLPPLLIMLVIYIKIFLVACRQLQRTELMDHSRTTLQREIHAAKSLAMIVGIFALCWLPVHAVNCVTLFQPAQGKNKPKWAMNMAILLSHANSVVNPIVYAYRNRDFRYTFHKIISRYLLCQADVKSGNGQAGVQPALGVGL
The experiment in a line: Displacement of [3H]DPCPX from human Adenosine A2B receptor expressed in HEK293 cells; range 34-62. Type of experiment: cell-based. In short, it runs like this: (§1)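 HEK-293 membranes expressing the human receptor were incubated 60 min at 25 °C. Six to eight test concentrations were used. Nonspecific binding was set with NECA. n = 3-6.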

For experiment [5], the target named is Adenosine receptors; A2b & A3 (Homo sapiens) (UniProt P29275+P0DMS8). The experiment can be described thus: Selectivity ratio (h2B/hA3). Type of experiment: protein assay.
Experiment [6] has as its target Adenosine receptors; A1 & A3 (Homo sapiens) (UniProt P30542+P0DMS8). The experiment in a line: Selectivity ratio (hA1/hA3). Type of experiment: protein assay.
Experiment [7] has as its target T4, Adenosine receptor A2b. The experiment can be described thus: Displacement of [3H]DPCPX from human Adenosine A2B receptor expressed in HEK293 cells; range 124-180. In kind it is cell-based. A digest of the protocol: as §1
In experiment [8] the target is T1, Adenosine receptor A1. The experiment in a line: Displacement of [3H]DPCPX from human Adenosine A1 receptor expressed in CHO cells; range 184-333. In kind it is cell-based.
Experiment [9] has as its target T3, Adenosine receptor A2a. The experiment can be described thus: Displacement of [3H]SCH-58261 from human Adenosine A2A receptor expressed in HEK293 cells; range 78-114. Type of experiment: cell-based.
Experiment [10] concerns the target T2, Adenosine receptor A3. The experiment can be described thus: Displacement of [3H]MRE3008-F20 from human Adenosine A3 receptor expressed in HEK cells; range 0.53-0.68. In kind it is cell-based, HEK293.
The target of experiment [11] is T4, Adenosine receptor A2b. The experiment can be described thus: Displacement of [3H]DPCPX from human Adenosine A2B receptor expressed in HEK293 cells; range 116-134. In kind it is cell-based. A digest of the protocol:
(§2)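 Membranes from HEK-293 cells with human recombinant A2B receptor. Incubation 60 min at 25 °C in 50 mM Tris HCl, 10 mM MgCl2, 1 mM EDTA, 0.1 mM benzamidine, pH 7.4, with 2 IU/mL adenosine deaminase and 40 nM [3H]DPCPX. At least six to eight test concentrations. Nonspecific binding defined with NECA. n = 3-6.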

The target in experiment [12] is T1, Adenosine receptor A1. The experiment in a line: Displacement of [3H]DPCPX from human Adenosine A1 receptor expressed in CHO cells; range 156-258. Type of experiment: cell-based.
Experiment [13] concerns the target T3, Adenosine receptor A2a. The experiment in a line: Displacement of [3H]SCH-58261 from human Adenosine A2A receptor expressed in HEK293 cells; range 71-111. Type of experiment: cell-based.
For experiment [14], the target named is T2, Adenosine receptor A3. The experiment can be described thus: biochemical.
The target of experiment [15] is T4, Adenosine receptor A2b. The experiment in a line: Displacement of [3H]DPCPX from human Adenosine A2B receptor expressed in HEK293 cells; range 89-116. In kind it is cell-based. A digest of the protocol: as §2
In experiment [16] the target is T1, Adenosine receptor A1. The experiment can be described thus: Displacement of [3H]DPCPX from human Adenosine A1 receptor expressed in CHO cells; range 332-479. In kind it is cell-based. A digest of the protocol: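 Human recombinant A1 receptor in CHO cell membranes, resuspended in 50 mM Tris HCl pH 7.4. Displacement run 120 min at 25 °C with 1 nM [3H]DPCPX, 50 µg protein per assay, and at least six to eight test concentrations. Nonspecific binding defined with CHA. Bound and free separated on glass-fiber filters; filter radioactivity counted. n = 3-6.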

Experiment [17] concerns the target T2, Adenosine receptor A3. The experiment can be described thus: Displacement of [3H]MRE3008-F20 binding at human Adenosine A3 receptor expressed in HEK cells; range 0.82-1.01. In kind it is cell-based, HEK293.
Experiment [18] addresses T2, Adenosine receptor A3. The experiment can be described thus: Inhibition of IB-MECA agonist-mediated cAMP production in CHO cell membranes expressing human Adenosine A3 receptor; range 4.4-15.2. Type of experiment: functional, cell-based. A general note: cAMP levels reflect the balance of adenylyl cyclase and phosphodiesterase activity.
Experiment [19] addresses T3, Adenosine receptor A2a. The experiment in a line: Displacement of [3H]SCH-58261 from human Adenosine A2A receptor expressed in HEK293 cells; range 174-230. Type of experiment: cell-based.
The target in experiment [20] is T4, Adenosine receptor A2b. The experiment can be described thus: Displacement of [3H]DPCPX from human Adenosine A2B receptor expressed in HEK293 cells; […]. In kind it is cell-based. A digest of the protocol: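 Competition binding on membranes of HEK-293 cells carrying recombinant human A2B receptor. Incubation 60 min at 25 °C in 50 mM Tris HCl pH 7.4 with 10 mM MgCl2, 1 mM EDTA, 0.1 mM benzamidine and 2 IU/mL adenosine deaminase. Radioligand 40 nM [3H]DPCPX, at least six to eight test concentrations. NECA defined nonspecific binding. Bound ligand separated on glass-fibre filters and counted; n = 3-6.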

For experiment [21], the target named is T1, Adenosine receptor A1. The experiment can be described thus: Displacement of [3H]DPCPX from human Adenosine A1 receptor expressed in CHO cells; range 345-465. In kind it is cell-based.
Experiment [22] deals with T2, Adenosine receptor A3. The experiment can be described thus: Displacement of [3H]MRE3008-F20 binding at human Adenosine A3 receptor expressed in HEK cells; range 0.77-0.96. Type of experiment: cell-based, HEK293.
The target of experiment [23] is T3, Adenosine receptor A2a. The experiment in a line: Displacement of [3H]SCH-58261 from human Adenosine A2A receptor expressed in HEK293 cells; range 114-170. Type of experiment: cell-based.

T3 sequence (P29274 whole entry): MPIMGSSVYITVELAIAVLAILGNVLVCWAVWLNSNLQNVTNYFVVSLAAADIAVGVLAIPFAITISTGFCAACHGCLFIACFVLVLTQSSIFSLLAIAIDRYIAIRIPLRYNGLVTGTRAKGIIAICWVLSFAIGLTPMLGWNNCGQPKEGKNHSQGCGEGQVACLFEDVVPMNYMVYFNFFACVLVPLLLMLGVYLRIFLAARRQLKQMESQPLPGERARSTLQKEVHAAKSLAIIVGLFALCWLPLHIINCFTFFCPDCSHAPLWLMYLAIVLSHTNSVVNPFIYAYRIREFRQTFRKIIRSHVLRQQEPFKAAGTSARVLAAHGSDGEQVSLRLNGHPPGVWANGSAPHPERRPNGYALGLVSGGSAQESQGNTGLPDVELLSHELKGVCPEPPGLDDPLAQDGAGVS

For `CCCn1cc2c(nc(NC(=O)Nc3ccc(C)cc3)n3nc(-c4ccco4)nc23)n1`, the Ki in experiment [1] worked out at 302 nM; in [2], 0.4 nM; in experiment [3], 12 nM; in experiment [4], 46 nM. Moreover, the Ratio in [5] worked out at 115; in experiment [6], 755.

Consider `CCCCn1cc2c(nc(NC(=O)Nc3cccc(OC)c3)n3nc(-c4ccco4)nc23)n1`, for which the inhibition constant Ki in experiment [7] was 150 nM; in [8] it was 248 nM; in experiment [9] it was 95 nM; in experiment [10], 0.6 nM. Also, the Ratio came out at 250 in [5] and 413 in experiment [6].

In the case of `CCCCn1cc2c(nc(NC(=O)Nc3ccccc3OC)n3nc(-c4ccco4)nc23)n1`, the inhibition constant (Ki) in experiment [11] came to 125 nM; in experiment [12], 200 nM; in experiment [13], 91 nM; in experiment [14] it was 0.57 nM. Besides, the Ratio in experiment [5] came to 219; in [6], 351.

Regarding `Cn1cc2c(nc(NC(=O)Nc3ccccc3Cl)n3nc(-c4ccco4)nc23)n1`, the inhibitory constant (Ki) in [15] came out at 101 nM; in experiment [16] it was 400 nM; in experiment [17], 0.91 nM; in [19], 200 nM. Moreover, in [18], the IC50 stood at 8.2 nM. The Ratio was determined as 111 in experiment [5] and 440 in experiment [6].

Regarding `CCn1cc2c(nc(NC(=O)Nc3cccc(OC)c3)n3nc(-c4ccco4)nc23)n1`, the Ki was 215 nM in experiment [20], 400 nM in experiment [21], 0.86 nM in [22] and 140 nM in experiment [23]. Further, the figures for the Ratio in [5] and in experiment [6] were 250 and 465, respectively.

The values above are taken from ChEMBL document CHEMBL1136016, “Synthesis, biological activity, and molecular modeling investigation of new pyrazolo[4,3-e]-1,2,4-triazolo[1,5-c]pyrimidine derivatives as human A(3) adenosine receptor antagonists” (J Med Chem, 2002).
